Results reported in ChEMBL document CHEMBL1144735, “Design, synthesis, and evaluation of trifluoromethyl ketones as inhibitors of SARS-CoV 3CL protease” (Bioorg Med Chem, 2008).

Target: Replicase polyprotein 1a (Severe acute respiratory syndrome-related coronavirus, UniProt P0C6U8)
Assay: Inhibition of SARS-CoV 3CL protease
Procedure, shortened: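 Purified SARS-CoV 3CL protease (50 nM) with 6 μM fluorogenic substrate peptide in 20 mM Bis–Tris pH 7.0 at 25 °C. Initial velocities were read across inhibitor concentrations and fitted for IC50.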

SMILES	IC50 [µM]
CCCCCCCCC(=O)N[C@@H](CC(C)C)C(=O)NC(Cc1ccccc1)C(=O)C(F)(F)F (stereo partly drawn)	> 50
C[C@H](NC(=O)[C@H](CCC(=O)OC(C)(C)C)NC(=O)OC(C)(C)C)C(=O)NCC(=O)C(F)(F)F	40
C[C@H](NC(=O)[C@@H](N)CCC(=O)O)C(=O)NCC(=O)C(F)(F)F	50
CC(C)C[C@H](NC(=O)[C@@H](NC(=O)[C@H](C)NC(=O)OCc1ccccc1)C(C)C)C(=O)N[C@@H](Cc1ccccc1)C(=O)C(F)(F)F (mixture of isomers)	10
CC(C)C[C@H](NC(=O)OC(C)(C)C)C(=O)NC(C)C(=O)C(F)(F)F (mixture of isomers)	40
CC(C)C[C@H](NC(=O)OCc1ccccc1)C(=O)NC(Cc1ccccc1)C(=O)C(F)(F)F (mixture of isomers)	15
CCCCCCCCCC(=O)N[C@@H](CC(C)C)C(=O)NC(Cc1ccccc1)C(=O)C(F)(F)F (mixture of isomers)	50
O=C(N[C@@H](Cc1ccccc1)C(=O)NC(Cc1ccccc1)C(=O)C(F)(F)F)OCc1ccccc1 (mixture of isomers)	20
